Measurements gathered from unrelated publications.
Protocols differ between the studies behind these lines.
Cell line: COLO 205
Effect on: cell growth or viability

SMILES | technique | tested at | time | endpoint | result
COc1c2ccoc2c(OCC=C(C)C)c2oc(=O)ccc12 | MTT | – | 24 h | IC50 | > 100000 nM
COc1cc(Nc2nccc(-c3cnn4nc(OC)ccc34)n2)cc(C(F)(F)F)c1 | ATP luminescence | – | – | IC50 | 510 nM
COc1cccc(Oc2ccccc2NC(=O)CNC(=O)c2cccc3ccccc23)c1 | SRB | – | 48 h | GI50 | 282 nM
CC(C)C[C@H](NC(=O)[C@H](Cc1ccccc1)NC(=O)c1cnccn1)B(O)O | ATP luminescence | – | – | IC50 | 22 nM
CC(C)[C@H](N)c1nc2cc(-c3ccncc3F)sc2c(=O)[nH]1 | MTT | – | – | IC50 | 24.8 nM
COc1cc2ccc(=O)oc2cc1OC | MTT | – | 24 h | IC50 | > 100000 nM
Cc1cc(-c2cc3nc([C@@H](N)C(C)C)[nH]c(=O)c3s2)ccn1 | MTT | – | – | IC50 | 1410 nM
COc1ccc(C(=O)/C=C/c2ccccc2Br)cc1S(N)(=O)=O | SRB | – | 48 h | GI50 | 2200 nM
CC(C)[C@H](N)c1nc2cc(-c3ccnc(F)c3)sc2c(=O)[nH]1 | MTT | – | – | IC50 | 89.3 nM
COc1ccc(C(=O)/C=C/c2cccc(Cl)c2)cc1S(N)(=O)=O | SRB | 10 µM | – | inhibition | 165%
